From publication PMC8247328 (British Journal of Clinical Pharmacology, 2020)
Where a SMILES comes first, the peptide text is derived from it. [ ]: non-standard residue; d: D form.

What was measured:
[1] = test system: mitochondrial function in the visual cortex; assay: 31P-MRS of the visual cortex before, during and after visual stimulation; assay type: in vivo, human; conditions: Part 2; 25 mg s.c. once daily 28 d; n=11; day 27
Summary of the method: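 At 3 T, a 6-cm 31P transmit/receive surface coil was placed over the visual cortex, positioned using a 10-mm water sphere on 1H images. Adiabatic pulse-acquire (TR 2 s, flip 90°) FIDs were collected for 4 min at rest (128 averages), 8 min during visual activation (256) and 8 min after (256). Time-domain fitting with prior knowledge gave PCr/ATP, Pi/PCr, Pi/ATP and pH. Scans ran on day −1 and 1.5 h post-dose on day 27; mixed-model ANCOVA used baseline as covariate.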

[2] = test system: mitochondrial function in calf muscle; assay: Dynamic 31P-MRS of calf skeletal muscle; assay type: in vivo, human
Summary of the method: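 Calf muscle was scanned by dynamic 31P-MRS at 7 T with a surface coil and an MRI-compatible pedal ergometer, before, during and after exercise (pulse-acquire, 2-s resolution, flip 45°, 1 average). Pi, PCr and ATP peaks were integrated. τPCr came from a monoexponential fit, and pH from the PCr–Pi frequency difference. Scans were repeated after a 10-min break if end-exercise pH was <6.8. Outliers deviating >5% (up to 10%) were removed. Timing: screening and day 7 (Part 1), day −1 and day 27 (Part 2), 1.5 h post-dose. Analysis was ANCOVA; the posthoc split used the pre-dose median.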

SN4741 cells = conditions: cultured SN4741 cells exposed to MPTP; cited from earlier work
[3] = test system: patients with early stage HD; assay: Motor assessments and UHDRS; assay type: in vivo, human; conditions: Part 2; 25 mg s.c. once daily 28 d
Summary of the method: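 In Part 2 only, motor and neurocognitive tests were run at the start and 1.5 h after the final subcutaneous dose on day 28. Each parameter was analysed by mixed-model ANCOVA with treatment as fixed factor and baseline as covariate, with no multiplicity adjustment.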

PBMCs = assay type: cell-based, human; conditions: Part 2; 25 mg s.c. once daily; after 27 days
rats = conditions: ischaemia/reperfusion, single dose of 4 mg/kg; cited from earlier work
MPTP‐treated mice = conditions: cited from earlier work
[4] = test system: patients with early stage HD; assay: Safety: treatment-emergent adverse events, laboratory, vital signs, ECG; assay type: in vivo, human
Summary of the method: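 The trial was randomized and placebo-controlled in early HD. Part 1 gave 5, 15 or 25 mg subcutaneously once daily for 7 days (6 active, 2 placebo per cohort). Part 2 re-randomized patients 12:12 to 28 days. Adverse events, vitals, laboratory, ECG and physical examination were recorded on clinic days and at home visits (days 7, 14, 21 in Part 2). Plasma histamine was sampled 15 and 30 min post-dose.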

[5] = Part 1, 5 mg s.c. once daily 7 d, n=6, day 7
[6] = Part 1, 15 mg s.c. once daily 7 d, n=6, day 7
[7] = Part 1, 25 mg s.c. once daily 7 d, ANCOVA
[8] = Part 1, 25 mg s.c. once daily 7 d, n=6, day 7
[9] = Part 2, 25 mg s.c. once daily 28 d, ANCOVA
[10] = Part 2, 25 mg s.c. once daily 28 d, n=11, day 27

N=C(N)NCCC[C@@H](NC(=O)[C@@H](N)Cc1ccccc1)C(=O)N[C@@H](Cc1ccccc1)C(=O)N[C@@H](CCCCN)C(N)=O [SBT‐020, H‐Phe‐D‐Arg‐Phe‐Lys‐NH2] (H-F[dR]FK-NH2)
Pi/ATP before visual stimulation (central 31P‐MRS), LS mean [1]: 0.2 | Pi/ATP during visual stimulation (central 31P‐MRS), LS mean [1]: 0.2 | Pi/ATP during‐after visual stimulation (central 31P‐MRS), LS mean [1]: −0.02 | Pi/ATP during‐before visual stimulation (central 31P‐MRS), LS mean [1]: −0.01 | Pi/PCr after visual stimulation (central 31P‐MRS), LS mean [1]: 0.2 | Pi/PCr before visual stimulation (central 31P‐MRS), LS mean [1]: 0.2 | Pi/PCr during visual stimulation (central 31P‐MRS), LS mean [1]: 0.2 | Pi/PCr during‐after visual stimulation (central 31P‐MRS), LS mean [1]: −0.005 | Pi/PCr during‐before visual stimulation (central 31P‐MRS), LS mean [1]: −0.006 | τPCr with 31P‐MRS, contrast vs placebo (95% CI) ([2]; Part 1, 5 mg s.c. once daily 7 d, ANCOVA): 6.505 (−3.4601, 16.4696) P = .1844 s | PCr/ATP resting phase 31P‐MRS scan, LS mean [2, 5]: 3.7838 | PCr/pi resting phase 31P‐MRS scan, LS mean [2, 5]: 9.9289 | τPCr with 31P‐MRS, LS mean ([2]; Part 1, 5 mg s.c. once daily 7 d, n=6, day 7, 1.5 h post dose): 40.9016 s | τPCr with 31P‐MRS, contrast vs placebo (95% CI) ([2]; Part 1, 15 mg s.c. once daily 7 d, ANCOVA): 8.807 (−1.0294, 18.6436) P = .0757 s | PCr/ATP resting phase 31P‐MRS scan, LS mean [2, 6]: 3.8400 | PCr/pi resting phase 31P‐MRS scan, LS mean [2, 6]: 11.5607 | τPCr with 31P‐MRS, LS mean ([2]; Part 1, 15 mg s.c. once daily 7 d, n=6, day 7, 1.5 h post dose): 43.2040 s | PCr/pi resting phase 31P‐MRS scan, contrast vs placebo (95% CI) [2, 7]: 0.7604 (−1.0773, 2.598) P = .3948 | τPCr with 31P‐MRS, contrast vs placebo (95% CI) [2, 7]: 5.477 (−5.5072, 16.4620) P = .3047 s | PCr/ATP resting phase 31P‐MRS scan, LS mean [2, 8]: 3.8510 | PCr/pi resting phase 31P‐MRS scan, LS mean [2, 8]: 11.2289 | τPCr with 31P‐MRS, LS mean ([2]; Part 1, 25 mg s.c. once daily 7 d, n=6, day 7, 1.5 h post dose): 39.8743 s | Mean τPCr after 7 days of treatment ([2]; Part 1, 5‐mg cohort, baseline mean 41.9): 42.5 s | Mean τPCr after 7 days of treatment ([2]; Part 1, 15‐mg cohort, baseline mean 40.0): 43.1 s | Mean τPCr after 7 days of treatment ([2]; Part 1, 25‐g cohort (so in the source), baseline mean 39.2): 38.8 s | Effect on τPCr, ∆Ψm and percentage of dysfunctional PBMCs ([2]; Part 1, after 7 days of treatment, 5, 15, 25 mg): No overall or dose‐related effects | PCr/ATP resting phase 31P‐MRS scan, contrast vs placebo (95% CI) [2, 9]: −.07 (−0.3, 0.2) P = .54 | PCr/pi resting phase 31P‐MRS scan, contrast vs placebo (95% CI) [2, 9]: 0.1 (−2.0, 2.1) P = .94 | τPCr with 31P‐MRS, contrast vs placebo (95% CI) [2, 9]: 2.8 (−9.3, 15.0) P = .63 sec | PCr/ATP resting phase 31P‐MRS scan, LS mean [2, 10]: 3.7 | PCr/pi resting phase 31P‐MRS scan, LS mean [2, 10]: 10.2 | τPCr with 31P‐MRS, LS mean ([2]; Part 2, 25 mg s.c. once daily 28 d, n=11, day 27, 1.5 h post dose): 40.8 s | Change of τPCr, posthoc ([2]; Part 2, active, high mitochondrial function group (τPCr of < 42.4 s)): did not decrease | Effect on τPCr, ∆Ψm and percentage of dysfunctional PBMCs ([2]; Part 2, after 28 days of treatment, 25 mg): No overall effects | Cell viability and apoptosis (SN4741 cells): improved cell viability and reduced apoptosis | Effect on motor function [3]: no effect | Effect on ∆Ψm values and half maximal inhibitory concentration values for carvedilol and verapamil (PBMCs): no effect | Infarct size and myocardial lipid peroxidation (rats): significantly reduced | Attenuation of MPTP‐induced dopamine depletion (MPTP‐treated mice; MPTP‐treated mice, single dose of 4 mg/kg): 40% | Neuroprotection in the striatum (MPTP‐treated mice; acute MPTP model, peripheral administration at 5 mg/kg, ref not given): sufficient to achieve neuroprotection | Effect in MPTP‐induced mouse model of Parkinson's disease (MPTP‐treated mice; given systemically): effective in attenuating injury and improving neurotransmitter release | Overall safety ([4]; 5, 15, 25 mg s.c. once daily 7 d and 25 mg 28 d): safe in all dose levels | Plasma histamine levels ([4]; 15 and 30 minutes after administration): not elevated | Severity of injection site reactions ([4]; Parts 1 and 2, developed within a few minutes of dosing, resolved within the hour): mild
